The target in data set [1] is Acetylcholinesterase (Electrophorus electricus, UniProt O42275). The data set can be described thus: Inhibition of electric eel AChE using acetylthiocholine iodide as substrate preincubated for 2 mins followed by substrate addition and measured after 2 mins by Ellman's method. The settings on record: read-out: IC50. (Ellman's reagent forms a yellow product with free thiols.)

The target of data set [2] is Amyloid-beta precursor protein (Homo sapiens) (UniProt P05067). The data set can be described thus: Inhibition of self-induced human amyloid beta (1 to 42) aggregation at 25 uM after 24 hrs by thioflavin-T based fluorescence assay relative to control. An outline of the steps:
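Thioflavin T fluorescence assay of self-induced Aβ1-42 aggregation, with test compound present at 25 μM and resveratrol as the positive control. Inhibition is given in percent as mean ± SD of at least three independent experiments.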

The nature of data set [3]: Neurotoxicity against human SH-SY5Y cells assessed as cell viability at 1 uM after 24 hrs by MTT assay relative to control. Conditions: read-out: Activity. The format is toxicity, cell-based. An outline of the steps:
(§1)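 Cytotoxicity assay: SH-SY5Y cells were incubated with compound at 1, 2.5, 5 or 10 μM for 24 h. Viability was determined by MTT and expressed as percent of control, mean ± SD of 3 independent experiments.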
(In general: Tetrazolium dyes change colour on reduction, which living cells bring about.)

Data set [4] in a line: Neurotoxicity against human SH-SY5Y cells assessed as cell viability at 2.5 uM after 24 hrs by MTT assay relative to control. The data set is classed as toxicity, cell-based. Conditions: read-out: Activity. The essentials:
as §1

Data set [5] can be described thus: Neurotoxicity against human SH-SY5Y cells assessed as cell viability at 5 uM after 24 hrs by MTT assay relative to control. The format is toxicity, cell-based. The settings on record: read-out: Activity. An outline of the steps: as §1
A short description of data set [6]: Neurotoxicity against human SH-SY5Y cells assessed as cell viability at 10 uM after 24 hrs by MTT assay relative to control. The format is toxicity, cell-based. Conditions: read-out: Activity. An outline of the steps: as §1
Data set [7] concerns SH-SY5Y. As to the kind of experiment: Neuroprotective activity against amyloid beta (1 to 42)-induced neurodegeneration in human SH-SY5Y cells assessed as cell viability at 1 uM after 48 hrs by MTT assay (reference value: 54.2%). The format is functional. The settings on record: read-out: Activity. An outline of the steps: (§2)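 SH-SY5Y neuroblastoma cells were exposed to Aβ1-42 (30 μM) for 48 h, with or without compound at 1 or 5 μM. Viability was measured by MTT assay against Aβ1-42-only and untreated controls. Data are mean ± SEM of three experiments, each run in triplicate.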

For data set [8], the system named is SH-SY5Y. The data set can be described thus: Neuroprotective activity against amyloid beta (1 to 42)-induced neurodegeneration in human SH-SY5Y cells assessed as cell viability at 5 uM after 48 hrs by MTT assay (reference value: 54.2%). Conditions: read-out: Activity. The format is functional. The essentials: as §2
The subject of data set [9] is SH-SY5Y. As to the kind of experiment: Neuroprotective activity against H2O2-induced oxidative stress in human SH-SY5Y cells assessed as cell viability at 1 uM after 24 hrs by MTT assay (reference value: 57.2%). The data set is classed as functional. The settings on record: read-out: Activity. The essentials: (§3)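 SH-SY5Y cells were treated with H₂O₂ (300 μM) for 24 h, with compound (1 or 5 μM) co-treated. Viability was read by MTT and compared with H₂O₂-only and untreated controls. Data are mean ± SEM of three experiments, each run in triplicate.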

Data set [10] concerns SH-SY5Y. The data set can be described thus: Neuroprotective activity against H2O2-induced oxidative stress in human SH-SY5Y cells assessed as cell viability at 5 uM after 24 hrs by MTT assay (reference value: 57.2%). Conditions: read-out: Activity. The data set is classed as functional. An outline of the steps: as §3
Data set [11] has as its system SH-SY5Y. As to the kind of experiment: Neuroprotective activity against okadaic acid-induced cell death in human SH-SY5Y cells assessed as cell viability at 1 uM after 24 hrs by MTT assay (reference value: 53.1%). The format is functional. Conditions: read-out: Activity.

Structures are written as SMILES.

Chain of Acetylcholinesterase (O42275 whole entry): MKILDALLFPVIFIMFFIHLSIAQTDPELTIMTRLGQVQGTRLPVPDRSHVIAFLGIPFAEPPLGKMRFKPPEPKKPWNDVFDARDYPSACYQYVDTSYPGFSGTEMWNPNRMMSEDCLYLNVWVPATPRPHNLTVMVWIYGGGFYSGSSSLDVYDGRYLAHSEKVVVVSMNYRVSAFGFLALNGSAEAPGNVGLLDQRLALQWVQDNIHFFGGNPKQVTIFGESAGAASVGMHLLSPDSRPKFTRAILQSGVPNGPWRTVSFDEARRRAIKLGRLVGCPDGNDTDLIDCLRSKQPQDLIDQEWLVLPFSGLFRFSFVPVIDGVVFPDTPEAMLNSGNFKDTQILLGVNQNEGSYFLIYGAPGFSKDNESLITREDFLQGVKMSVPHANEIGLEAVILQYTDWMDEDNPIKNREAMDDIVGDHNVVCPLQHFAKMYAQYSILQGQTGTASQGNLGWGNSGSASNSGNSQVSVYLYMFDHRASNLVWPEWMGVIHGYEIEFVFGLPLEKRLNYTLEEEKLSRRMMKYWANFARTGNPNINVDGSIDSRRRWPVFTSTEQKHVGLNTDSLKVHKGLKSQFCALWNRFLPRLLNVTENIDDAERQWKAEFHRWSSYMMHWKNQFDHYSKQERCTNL
Chain of Amyloid-beta precursor protein (Homo sapiens) (P05067 whole entry): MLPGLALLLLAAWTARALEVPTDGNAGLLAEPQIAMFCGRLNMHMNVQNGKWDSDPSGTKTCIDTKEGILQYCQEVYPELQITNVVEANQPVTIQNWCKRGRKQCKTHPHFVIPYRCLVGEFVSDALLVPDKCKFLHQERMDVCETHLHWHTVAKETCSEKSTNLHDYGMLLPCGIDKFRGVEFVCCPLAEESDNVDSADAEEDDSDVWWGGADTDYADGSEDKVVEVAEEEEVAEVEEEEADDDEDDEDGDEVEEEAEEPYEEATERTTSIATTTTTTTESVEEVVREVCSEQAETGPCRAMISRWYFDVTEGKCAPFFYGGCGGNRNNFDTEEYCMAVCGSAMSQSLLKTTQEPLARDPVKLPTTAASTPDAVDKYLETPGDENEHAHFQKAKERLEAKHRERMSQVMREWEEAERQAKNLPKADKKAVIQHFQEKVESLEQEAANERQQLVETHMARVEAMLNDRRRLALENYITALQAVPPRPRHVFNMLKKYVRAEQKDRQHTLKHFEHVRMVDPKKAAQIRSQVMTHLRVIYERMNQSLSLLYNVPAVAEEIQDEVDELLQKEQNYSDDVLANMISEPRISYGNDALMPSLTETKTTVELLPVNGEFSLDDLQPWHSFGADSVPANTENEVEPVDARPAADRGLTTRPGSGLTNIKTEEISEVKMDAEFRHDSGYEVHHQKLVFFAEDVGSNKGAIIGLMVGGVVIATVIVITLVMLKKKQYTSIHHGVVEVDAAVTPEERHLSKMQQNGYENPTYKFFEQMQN

A word on the IC50: it is the concentration that gives 50% inhibition. By inhibition is commonly meant the share of the control response that was lost under treatment. Higher therefore signals a response far below the control. `COC(=O)C1Cc2c([nH]c3ccccc23)C(C)N1C(=O)CCN1CCN(CCC(=O)N2C(C(=O)OC)Cc3c([nH]c4ccccc34)C2C)CC1` (stereo unspecified): the half-inhibitory concentration (IC50) in [1] stood at 19.9 µM. The inhibition in [2] is 65.6%. Further, in data set [3], the viability at 24 h, 1 µM is 103%. The viability at 24 h, 2.5 µM in [4] is 99.9%. Moreover, the viability at 24 h, 5 µM in [5] was determined as 102%. Moreover, the viability at 24 h, 10 µM in [6] was 90.9%. The viability at 1 µM was found to be 95.4% in data set [7], 82.2% in [9] and 97.1% in [11]. Besides, the viability at 5 µM was 85.4% in data set [8] and 76% in data set [10].

The values above are taken from ChEMBL document CHEMBL4118286, “Design, synthesis and evaluation of novel bivalent β-carboline derivatives as multifunctional agents for the treatment of Alzheimer's disease” (Bioorg Med Chem, 2018).
